Assay [1] deals with Mus musculus. As to the kind of experiment: Adjuvanted-antitumor vaccine activity in C57BL/6 mouse assessed as potentiation of MUC1 specific Th2 immune response by measuring ratio of IgG1 to IgG2c in serum at 4 nmol, ip administered […] and measured after 1 week post last dose by ELISA. Format: functional. Put shortly:
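Sera from female C57BL/6 mice given ip doses on days 0, 14, 28 and 42 were taken 1 week after the last dose. IgG1 and IgG2c were measured by ELISA and expressed as an IgG1/IgG2c ratio; a ratio above 1 was read as a Th2-type response.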

Assay [2] concerns Mus musculus. As to the kind of experiment: Adjuvanted-antitumor vaccine activity in C57BL/6 mouse assessed as potentiation of Th1 mediated response by measuring increase in IL-12 level in splenocytes at 4 nmol, ip administered on […] and measured after 1 weeks post-last dose by incubating splenocytes with MUC1 peptide for 48 hrs by ELISA. Format: functional, organism-based. Put shortly:
(§1)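 Splenocytes came from female C57BL/6 mice immunized ip on days 0, 14, 28 and 42. They were restimulated in culture with MUC1 peptide (10 μg/mL), and IL-4, IL-6, IL-12 and IFN-γ were measured in the supernatants. A PBS-immunized group served as comparison.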
In general terms: In an ELISA, binding on a coated surface is turned into a signal by an enzyme label.

The subject of assay [3] is Mus musculus. Briefly: Aduvanted-antitumor vaccine activity in C57BL/6 mouse assessed as potentiation of MUC1 specific Th1 immune response by measuring increase in serum IgG2c level at 4 nmol, ip administered […] and measured after 1 week post last dose by ELISA. It counts as functional, organism-based. The method in brief: (§2)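 Female C57BL/6 mice, immunized intraperitoneally on days 0, 14, 28 and 42 (PBS group as control). Sera were collected 1 week after the last dose. ELISA measured total IgG titer or the IgG1, IgG2b, IgG2c and IgG3 isotypes. Values are given as mean ± SD.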

Assay [4] has as its system Mus musculus. As to the kind of experiment: Adjuvanted-antitumor vaccine activity in C57BL/6 mouse assessed as potentiation of MUC1 mediated immune response by measuring increase in serum IgG3 level at 4 nmol, ip administered on […] and measured after 1 week post last dose by ELISA. It counts as functional, organism-based. Put shortly: as §2
Assay [5] has as its system Mus musculus. Briefly: Adjuvanted-antitumor vaccine activity in C57BL/6 mouse assessed as potentiation of MUC1 specific Th2 immune response by measuring increase in serum IgG1 level at 4 nmol, ip administered on […] and measured after 1 week post last dose by ELISA. It counts as functional, organism-based. The method in brief:
as §2

Assay [6] concerns Mus musculus. Briefly: Adjuvanted-antitumor vaccine activity in C57BL/6 mouse assessed as potentiation of Th1 mediated response by measuring increase in IFN-gamma level in splenocytes at 4 nmol, ip administered […] and measured after 1 week post-last dose by incubating splenocytes with MUC1 peptide for 48 hrs by ELISA. It counts as functional, organism-based. Put shortly:
as §1

Assay [7] deals with Mus musculus. Briefly: Adjuvanted-antitumor vaccine activity in C57BL/6 mouse assessed as potentiation of Th2 mediated response by measuring increase in IL-6 level in splenocytes at 4 nmol, ip administered […] and measured after 1 weeks post-last dose by incubating splenocytes with MUC1 peptide for 48 hrs by ELISA. Format: functional, organism-based. The method in brief:
as §1

Assay [8] deals with Mus musculus. As to the kind of experiment: Adjuvanted-antitumor vaccine activity in C57BL/6 mouse assessed as potentiation of Th2 mediated response by measuring increase in IL-4 level in splenocytes at 4 nmol, ip administered on […] and measured after 1 weeks post-last dose by incubating splenocytes with MUC1 peptide for 48 hrs by ELISA. It counts as functional, organism-based. Put shortly:
as §1

For assay [9], the system named is Mus musculus. Briefly: Adjuvanted-antitumor vaccine activity in C57BL/6 mouse assessed as potentiation of MUC1 mediated immune response by measuring increase in serum IgG2b level at 4 nmol, ip administered on […] and measured after 1 week post last dose by ELISA. Format: functional, organism-based. Put shortly:
as §2

Assay [10] concerns Peritoneal macrophage. Briefly: Adjuvanted-antitumor vaccine activity in C57BL/6 mouse peritoneal macrophages assessed as induction of IL-6 production after 24 hrs by ELISA. Format: functional, cell-based. The method in brief: (§3)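 Peritoneal macrophages were harvested from C57BL/6 mice and incubated with the adjuvanted vaccine constructs. IL-6 and IL-12 released into the culture supernatant were quantified against a PBS control. Values are given as mean ± SD.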

Assay [11] concerns Mus musculus. Briefly: Adjuvanted-antitumor vaccine activity in C57BL/6 mouse assessed as induction of IgG production in serum at 4 nmol, ip administered […] and measured after 1 week post last dose by ELISA. Format: functional, organism-based. Put shortly: as §2
The subject of assay [12] is Mus musculus. Briefly: Adjuvanted-antitumor vaccine activity in C57BL/6 mouse assessed as induction of MUC1-specific antisera production by measuring binding activity with MCF7 cells expressing MUC1 at 4 nmol, ip administered on […] and measured after 1 week post-last dose by incubating cells with compound-immunized mouse sera for 1 hr by FACS analysis. It counts as functional, organism-based. Put shortly: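 Antisera were collected 1 week after the fourth ip immunization (days 0, 14, 28, 42) of female C57BL/6 mice. MUC1-expressing human breast cancer MCF-7 cells were incubated with the antisera, then with FITC-labelled goat anti-mouse antibody, and binding was read by flow cytometry. The PBS-immunized group served as control.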
A general note: In flow cytometry, cells or beads pass a laser one at a time.

Assay [13] concerns Peritoneal macrophage. Briefly: Adjuvanted-antitumor vaccine activity in C57BL/6 mouse peritoneal macrophages assessed as induction of IL-12 production after 24 hrs by ELISA. It counts as functional, cell-based. Put shortly: as §3

Calls of active or inactive are those of the source. The calls are words filed in the database; no cut-off is given here. A value given as a limit tells only on which side of the number the result lay.

As for `CCCCCCCCCCCCCCCC(=O)OC[C@@H](CSC[C@H](N)C(=O)NCC(=O)N[C@@H](CC(=O)O)C(=O)N1CCC[C@H]1C(=O)N[C@@H](CCCCN)C(=O)N[C@@H](Cc1c[nH]cn1)C(=O)N1CCC[C@H]1C(=O)N[C@@H](CCCCN)C(=O)N[C@@H](CO)C(=O)N[C@@H](Cc1ccccc1)C(=O)NCC(=O)NCC(=O)NCC(=O)N[C@@H](Cc1c[nH]cn1)C(=O)NCC(=O)N[C@H](C(=O)N[C@H](C(=O)N[C@@H](CO)C(=O)N[C@@H](C)C(=O)N1CCC[C@H]1C(=O)N[C@@H](CC(=O)O)C(=O)N[C@H](C(=O)N[C@@H](CCCNC(=N)N)C(=O)N1CCC[C@H]1C(=O)N[C@@H](C)C(=O)N1CCC[C@H]1C(=O)NCC(=O)N[C@@H](CO)C(=O)N[C@H](C(=O)N[C@@H](C)C(=O)N1CCC[C@H]1C(=O)N1CCC[C@H]1C(=O)N[C@@H](C)C(=O)O)[C@@H](C)O)[C@@H](C)O)[C@@H](C)O)C(C)C)OC(=O)CCCCCCCCCCCCCCC`, the Ratio in the assay with Mus musculus [1] is listed as more than 1. The result in the assay with Mus musculus [2], in the assay with Mus musculus [3], with Mus musculus [4], in the assay on Mus musculus [5], with Mus musculus [6] and with Mus musculus [7] was Active. The result in the assay on Mus musculus [8], in the assay on Mus musculus [9], with Peritoneal macrophage [10], with Mus musculus [11], in the assay with Mus musculus [12] and in the assay on Peritoneal macrophage [13] was Active.
On to `CCCCCCCCCCCCCCCC(=O)OC[C@H](CSC[C@H](N)C(=O)NCC(=O)N[C@@H](CC(=O)O)C(=O)N1CCC[C@H]1C(=O)N[C@@H](CCCCN)C(=O)N[C@@H](Cc1c[nH]cn1)C(=O)N1CCC[C@H]1C(=O)N[C@@H](CCCCN)C(=O)N[C@@H](CO)C(=O)N[C@@H](Cc1ccccc1)C(=O)NCC(=O)NCC(=O)NCC(=O)N[C@@H](Cc1c[nH]cn1)C(=O)NCC(=O)N[C@H](C(=O)N[C@H](C(=O)N[C@@H](CO)C(=O)N[C@@H](C)C(=O)N1CCC[C@H]1C(=O)N[C@@H](CC(=O)O)C(=O)N[C@H](C(=O)N[C@@H](CCCNC(=N)N)C(=O)N1CCC[C@H]1C(=O)N[C@@H](C)C(=O)N1CCC[C@H]1C(=O)NCC(=O)N[C@@H](CO)C(=O)N[C@H](C(=O)N[C@@H](C)C(=O)N1CCC[C@H]1C(=O)N1CCC[C@H]1C(=O)N[C@@H](C)C(=O)O)[C@@H](C)O)[C@@H](C)O)[C@@H](C)O)C(C)C)OC(=O)CCCCCCCCCCCCCCC`, for which the Ratio in the assay on Mus musculus [1] was more than 1. Besides, the outcome in the assay on Mus musculus [2], with Mus musculus [3], with Mus musculus [4], in the assay with Mus musculus [5], in the assay with Mus musculus [6] and in the assay with Mus musculus [7] was Active. Besides, the outcome with Mus musculus [8], in the assay on Mus musculus [9], in the assay on Peritoneal macrophage [10], in the assay on Mus musculus [11], in the assay on Mus musculus [12] and in the assay on Peritoneal macrophage [13] was Active.

Source of the values: ChEMBL document CHEMBL4622961, “Design, Synthesis, and Preliminary Immunological Studies of MUC1-Based Antitumor Vaccines Adjuvanted with R- and S-FSL-1” (2020).
